Source: ChEMBL document CHEMBL3351639, “Fluorinated analogues of marsanidine, a highly α2-AR/imidazoline I1 binding site-selective hypotensive agent. Synthesis and biological activities” (Eur J Med Chem, 2014)

Experiments:
[1] = molecular target: T1, Alpha-2A adrenergic receptor (Homo sapiens, UniProt P08913); assay: Agonist activity at human alpha2A adrenoceptor expressed in CHO-K1 cells after 30 mins by [35S]GTPgammaS binding assay; assay type: functional, cell-based
T1 sequence (P08913 whole entry): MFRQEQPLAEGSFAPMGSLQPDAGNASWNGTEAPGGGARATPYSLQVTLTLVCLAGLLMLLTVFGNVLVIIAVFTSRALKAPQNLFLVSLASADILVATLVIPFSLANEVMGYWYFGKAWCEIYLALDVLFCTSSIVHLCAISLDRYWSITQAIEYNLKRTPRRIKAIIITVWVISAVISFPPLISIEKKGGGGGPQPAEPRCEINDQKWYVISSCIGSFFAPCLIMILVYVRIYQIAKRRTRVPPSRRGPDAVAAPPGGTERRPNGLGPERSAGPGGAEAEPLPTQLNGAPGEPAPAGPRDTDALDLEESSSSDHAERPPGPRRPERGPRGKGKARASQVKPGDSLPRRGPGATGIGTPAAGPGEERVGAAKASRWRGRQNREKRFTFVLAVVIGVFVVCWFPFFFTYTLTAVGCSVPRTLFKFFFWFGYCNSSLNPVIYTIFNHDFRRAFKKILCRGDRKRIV
In short: (§1)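 Membranes from CHO cells stably expressing human α2A-AR (5 µg protein) were incubated with 7 or 8 serial dilutions of compound and 0.1 nM [35S]GTPγS. Buffer: 25 mM Tris, 1 mM EDTA, 5 mM MgCl2, 20 mM NaCl, 1 µM GDP, 1 mM DTT, 30 µM ascorbic acid, pH 7.4. Incubation 30 min at RT, then vacuum filtration and scintillation counting. Run in duplicate, at least 3 repeats.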

[2] = molecular target: T2, Alpha-2B adrenergic receptor (Homo sapiens, UniProt P18089); assay: Displacement of [3H]RS-79948-197 from human alpha2B adrenoceptor expressed in CHO-K1 cells after 45 mins by liquid scintillation counting; assay type: cell-based
T2 sequence (P18089 whole entry): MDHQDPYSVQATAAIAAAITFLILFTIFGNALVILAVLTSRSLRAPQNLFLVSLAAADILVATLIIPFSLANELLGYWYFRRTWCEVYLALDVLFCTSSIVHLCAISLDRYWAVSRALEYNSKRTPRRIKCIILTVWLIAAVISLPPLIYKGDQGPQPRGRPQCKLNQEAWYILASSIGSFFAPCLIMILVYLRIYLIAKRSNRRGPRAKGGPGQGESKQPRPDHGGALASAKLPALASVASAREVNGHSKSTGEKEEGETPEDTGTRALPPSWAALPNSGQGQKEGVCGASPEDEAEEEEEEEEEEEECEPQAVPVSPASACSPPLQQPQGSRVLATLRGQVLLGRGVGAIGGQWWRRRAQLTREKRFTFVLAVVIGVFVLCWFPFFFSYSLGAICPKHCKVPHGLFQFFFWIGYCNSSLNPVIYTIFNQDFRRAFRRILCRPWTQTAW
In short: (§2)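 Membranes from CHO-K1 cells stably expressing each human α2-AR subtype (6–10 µg protein). Used 0.2 nM [3H]RS-79948-197 and 8 serial dilutions of competitor in 50 mM potassium phosphate, pH 7.4. Non-specific binding defined with 100 µM oxymetazoline. Filtration, then scintillation counting. Run in duplicate, at least 3 repeats. One-site nonlinear fit; IC50 converted to Ki by Cheng-Prusoff.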

[3] = molecular target: T1, Alpha-2A adrenergic receptor; assay: Displacement of [3H]RS-79948-197 from human alpha2A adrenoceptor expressed in CHO-K1 cells after 45 mins by liquid scintillation counting; assay type: cell-based; in short: as §2
[4] = molecular target: T3, Alpha-2A adrenergic receptor (Homo sapiens) (UniProt P08913); assay: Intrinsic activity at human alpha2A adrenoceptor expressed in CHO-K1 cells after 30 mins by [35S]GTPgammaS binding assay relative to norepinephrine; assay type: functional, cell-based; in short: as §1
T3 sequence (whole entry): T1 sequence (P08913 whole entry)

| Compound | EC50 [1] [µM] | Ki [2] [µM] | Ki [3] [µM] | Intrinsic activity [4] [%] |
| --- | --- | --- | --- | --- |
| Fc1ccc2cnn(N=C3NCCN3)c2c1 | 0.0389 | 0.072 | 0.033 | 5.2 |
| Fc1cccc2cnn(N=C3NCCN3)c12 | 0.2 | 0.158 | 0.065 | 18 |
